# Laboratory results from ChEMBL document CHEMBL2417545, “6-methoxy-7-benzofuranoxy and 6-methoxy-7-indolyloxy analogues of 2-[2-(2,6-Dimethoxyphenoxy)ethyl]aminomethyl-1,4-benzodioxane (WB4101):1 discovery of a potent and selective α1D-adrenoceptor antagonist” (J Med Chem, 2013).
# pKi: −log10 of the molar value.
# How the values were obtained:
# Cavia porcellus = species: Cavia porcellus; test: Inverse agonist activity at alpha-1 receptor in guinea pig thoracic aorta assessed as inhibition of calcium-induced increase in resting tension at 10 nM relative to control; format: tissue-based
# Summary of the method: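 Guinea pig thoracic aortic strips in Krebs at 37 °C, equilibrated 1 h at 1 g tension, then given (−)-noradrenaline 1 μM. Internal Ca²⁺ stores were depleted by repeated agonist in Ca²⁺-free Krebs with 0.1 mM EDTA. After 30 min with antagonist at 10 nM, 1.8 mM Ca²⁺ was added. Read-out: % decrease of Ca²⁺-induced increase in resting tension versus no-agent reference.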
# [1] = target: T1, Alpha-1A adrenergic receptor (Homo sapiens, UniProt P35348); test: Displacement of [3H]prazosin from human alpha-1A adrenoreceptor expressed in CHO cells after 30 mins; format: cell-based
# T1 sequence (P35348 whole entry): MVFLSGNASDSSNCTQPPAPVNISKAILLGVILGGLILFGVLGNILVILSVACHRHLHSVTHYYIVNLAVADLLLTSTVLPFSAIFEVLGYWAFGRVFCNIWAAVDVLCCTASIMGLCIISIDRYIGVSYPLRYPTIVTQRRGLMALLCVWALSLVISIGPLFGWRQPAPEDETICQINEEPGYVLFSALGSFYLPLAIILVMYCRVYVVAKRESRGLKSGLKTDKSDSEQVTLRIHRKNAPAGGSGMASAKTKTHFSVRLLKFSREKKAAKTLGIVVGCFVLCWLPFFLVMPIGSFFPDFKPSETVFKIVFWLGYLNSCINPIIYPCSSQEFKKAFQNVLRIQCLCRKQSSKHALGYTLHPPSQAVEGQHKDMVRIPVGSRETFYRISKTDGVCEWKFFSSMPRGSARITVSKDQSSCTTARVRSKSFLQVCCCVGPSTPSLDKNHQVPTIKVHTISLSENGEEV
# Summary of the method: (§1)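 Membranes from CHO cells expressing each α₁-AR subtype, incubated 30 min at 25 °C in 50 mM Tris HCl pH 7.7 with 10 μM pargyline and 0.1% ascorbic acid, plus 0.5 nM [³H]prazosin and varying test compound concentrations. Nonspecific binding was defined with 1 μM prazosin.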
# [2] = target: T2, Alpha-1A adrenergic receptor (Rattus norvegicus, UniProt P43140); test: Antagonist activity at alpha-1A adrenoreceptor in Sprague-Dawley rat prostate assessed as inhibition of noradrenaline-induced tissue contraction after 30 mins by Schild plot analysis; set-up: species or system Prostate gland; conditions: read-out: pA2 (converted)
# T2 sequence (P43140 whole entry): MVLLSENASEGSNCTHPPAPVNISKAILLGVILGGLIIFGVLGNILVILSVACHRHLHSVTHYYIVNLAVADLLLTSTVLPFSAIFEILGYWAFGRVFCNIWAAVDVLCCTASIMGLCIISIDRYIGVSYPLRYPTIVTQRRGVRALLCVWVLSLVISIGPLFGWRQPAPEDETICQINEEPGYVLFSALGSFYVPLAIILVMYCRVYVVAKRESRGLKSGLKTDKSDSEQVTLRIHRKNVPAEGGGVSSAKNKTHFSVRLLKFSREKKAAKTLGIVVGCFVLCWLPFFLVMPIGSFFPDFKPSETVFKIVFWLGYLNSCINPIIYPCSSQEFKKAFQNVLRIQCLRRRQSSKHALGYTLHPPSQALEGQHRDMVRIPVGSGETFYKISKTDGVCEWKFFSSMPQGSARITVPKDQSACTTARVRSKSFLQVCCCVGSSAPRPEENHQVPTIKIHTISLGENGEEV
# Summary of the method: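 Isolated prostatic portion of vas deferens from 200−250 g rats, in gassed (95% O₂/5% CO₂) physiological salt solution at pH 7.4 with desipramine 0.01 μM. Cumulative isotonic (−)-noradrenaline curves were run at 30 min intervals, the first discarded and the second taken as control, then a third after 30 min with antagonist. pA₂ from Schild plot, at least three antagonist concentrations, each tested 3−5 times.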
# [3] = target: T3, Alpha-1D adrenergic receptor (Homo sapiens, UniProt P25100); test: Displacement of [3H]prazosin from human alpha-1D adrenoreceptor expressed in CHO cells after 30 mins; format: cell-based; summary of the method: as §1
# T3 sequence (P25100 whole entry): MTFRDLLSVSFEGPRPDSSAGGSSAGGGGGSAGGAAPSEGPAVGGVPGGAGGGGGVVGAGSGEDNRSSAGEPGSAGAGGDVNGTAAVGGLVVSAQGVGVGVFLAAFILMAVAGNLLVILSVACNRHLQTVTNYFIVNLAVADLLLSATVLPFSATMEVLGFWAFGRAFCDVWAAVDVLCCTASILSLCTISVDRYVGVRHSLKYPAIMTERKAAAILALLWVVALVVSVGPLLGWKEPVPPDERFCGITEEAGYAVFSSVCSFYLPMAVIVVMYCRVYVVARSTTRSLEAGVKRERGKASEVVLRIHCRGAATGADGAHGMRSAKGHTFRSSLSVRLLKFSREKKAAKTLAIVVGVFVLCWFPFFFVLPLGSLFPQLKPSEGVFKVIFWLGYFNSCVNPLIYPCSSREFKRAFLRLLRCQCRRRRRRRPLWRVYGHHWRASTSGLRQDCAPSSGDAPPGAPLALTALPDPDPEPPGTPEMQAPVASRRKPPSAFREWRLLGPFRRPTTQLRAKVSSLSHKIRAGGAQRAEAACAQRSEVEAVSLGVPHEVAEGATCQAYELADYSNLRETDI
# [4] = target: T4, 5-hydroxytryptamine receptor 1A (Rattus norvegicus, UniProt P19327); test: Displacement of [3H]-8-OHDPAT from 5-HT1A receptor in rat hippocampal membranes after 30 mins; format: cell membranes, Hippocampus, Membrane
# T4 sequence (P19327 whole entry): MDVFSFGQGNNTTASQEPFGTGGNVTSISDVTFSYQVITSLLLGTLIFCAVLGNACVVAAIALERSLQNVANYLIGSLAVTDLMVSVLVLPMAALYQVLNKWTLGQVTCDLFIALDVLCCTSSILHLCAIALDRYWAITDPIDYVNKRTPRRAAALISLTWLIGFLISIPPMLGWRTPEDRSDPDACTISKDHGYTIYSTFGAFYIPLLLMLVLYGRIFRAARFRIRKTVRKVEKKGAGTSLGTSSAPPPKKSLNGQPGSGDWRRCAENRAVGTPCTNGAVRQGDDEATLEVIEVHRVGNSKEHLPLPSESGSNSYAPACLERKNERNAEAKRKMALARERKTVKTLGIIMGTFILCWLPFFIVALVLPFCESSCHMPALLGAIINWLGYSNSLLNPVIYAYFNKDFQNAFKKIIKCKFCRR
pKi [1],Kb [2] [nM],pKi [3],pKi [4],Structure (SMILES),inhibition (Cavia porcellus) [%]
8.70,13.2,8.65,7.33,COc1ccc2c(c1OCCNC[C@H]1COc3ccccc3O1)OCC2.Cl,0
8.42,3.63,7.89,6.96,COc1ccc2c(c1OCCNC[C@H]1COc3ccccc3O1)NCC2.Cl.Cl,100
9.31,1.95,8.72,8.59,COc1ccc2ccoc2c1OCCNC[C@H]1COc2ccccc2O1.Cl,0
6.75,13.2,6.20,6.47,COc1ccc2cc[nH]c2c1OCCNC[C@H]1COc2ccccc2O1,25
